Assay results reported in ChEMBL document CHEMBL1155882, “Selective nucleoside triphosphate diphosphohydrolase-2 (NTPDase2) inhibitors: nucleotide mimetics derived from uridine-5'-carboxamide” (J Med Chem, 2008).

Assays:
[1] = target: T1, Ectonucleoside triphosphate diphosphohydrolase 3 (Homo sapiens) (UniProt O75355); assay: Inhibition of human NTPDase 3 expressed in COS7 cells at 1mM; type: cell-based; details: COS-7
T1 sequence (whole entry): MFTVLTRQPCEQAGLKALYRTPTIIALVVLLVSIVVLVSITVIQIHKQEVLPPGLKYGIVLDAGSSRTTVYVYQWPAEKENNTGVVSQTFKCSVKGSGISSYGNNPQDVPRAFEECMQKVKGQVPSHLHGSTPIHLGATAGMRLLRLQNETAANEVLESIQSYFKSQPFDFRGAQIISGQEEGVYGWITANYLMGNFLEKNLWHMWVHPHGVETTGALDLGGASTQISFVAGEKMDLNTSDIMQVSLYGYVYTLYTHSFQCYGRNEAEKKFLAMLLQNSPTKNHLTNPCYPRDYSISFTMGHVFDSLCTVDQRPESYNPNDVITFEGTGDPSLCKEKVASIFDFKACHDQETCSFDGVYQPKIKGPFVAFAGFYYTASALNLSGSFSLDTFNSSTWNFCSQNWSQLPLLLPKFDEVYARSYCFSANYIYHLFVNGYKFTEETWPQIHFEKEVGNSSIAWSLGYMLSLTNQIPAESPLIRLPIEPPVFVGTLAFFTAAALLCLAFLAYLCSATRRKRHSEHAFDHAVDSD
Method in brief: (§1)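 NTPDase2 membranes come from stably transfected HEK 293 cells; NTPDase3 and NTPDase8 are transiently expressed in COS-7 cells as crude protein extracts. Buffer is 140 mM NaCl, 5 mM KCl, 1 mM MgCl2, 2 mM CaCl2, 10 mM HEPES pH 7.4, with 400 μM ATP, 37 °C, 10 min, stopped at 99 °C. Products are read by capillary electrophoresis (UV 210 nm, UMP internal standard).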

[2] = target: T2, Ectonucleoside triphosphate diphosphohydrolase 1 (Homo sapiens) (UniProt P49961); assay: Inhibition of human NTPDase 1 expressed in COS7 cells at 1mM; type: cell-based; details: COS-7
T2 sequence (whole entry): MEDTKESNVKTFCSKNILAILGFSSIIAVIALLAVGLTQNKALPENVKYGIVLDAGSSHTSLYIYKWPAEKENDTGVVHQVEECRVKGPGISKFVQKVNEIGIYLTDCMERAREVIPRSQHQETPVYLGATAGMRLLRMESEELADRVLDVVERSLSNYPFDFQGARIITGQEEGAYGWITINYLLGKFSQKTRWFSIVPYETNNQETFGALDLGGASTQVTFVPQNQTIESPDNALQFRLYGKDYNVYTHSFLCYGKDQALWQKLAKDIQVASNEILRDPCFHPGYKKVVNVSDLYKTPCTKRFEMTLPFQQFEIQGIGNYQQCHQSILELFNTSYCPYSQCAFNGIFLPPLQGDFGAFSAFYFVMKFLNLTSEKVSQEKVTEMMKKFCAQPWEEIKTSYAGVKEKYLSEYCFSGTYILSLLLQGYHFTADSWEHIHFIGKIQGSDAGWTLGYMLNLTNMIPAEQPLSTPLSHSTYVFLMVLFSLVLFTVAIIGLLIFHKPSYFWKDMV
Method in brief: (§2)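 Transiently transfected COS-7 cell protein extract expressing human enzyme. 1 mM test compound with 400 μM ATP in HEPES 10 mM pH 7.4 buffer (NaCl, KCl, 1 mM MgCl2, 2 mM CaCl2), 37 °C for 10 min. Stopped at 99 °C for 5 min. Products measured by capillary electrophoresis, UV 210 nm, with UMP internal standard. Triplicates in two experiments; empty-pcDNA3 membrane control.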

[3] = target: T3, P2Y purinoceptor 2 (Homo sapiens, UniProt P41231); assay: Antagonist activity at human P2Y2 receptor expressed in human 1321N1 cells assessed as inhibition of UTP-induced intracellular calcium mobilization at 100 uM by FLUOstar plate reader; type: functional, cell-based
Method in brief: (§3)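 Human 1321N1 astrocytoma cells express human P2Y2 or P2Y4, or rat P2Y6. Cells are loaded with Fura-2 AM and preincubated with compound at 100 μM. Inhibition of agonist-induced intracellular calcium release is read as Fura-2 fluorescence. The agonist is UTP for P2Y2 and P2Y4, and UDP for P2Y6.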

[4] = target: T4, Ectonucleoside triphosphate diphosphohydrolase 8 (Homo sapiens) (UniProt Q5MY95); assay: Inhibition of human NTPDase 8 expressed in COS7 cells at 1mM; type: cell-based; details: COS-7; method in brief: as §2
T4 sequence (whole entry): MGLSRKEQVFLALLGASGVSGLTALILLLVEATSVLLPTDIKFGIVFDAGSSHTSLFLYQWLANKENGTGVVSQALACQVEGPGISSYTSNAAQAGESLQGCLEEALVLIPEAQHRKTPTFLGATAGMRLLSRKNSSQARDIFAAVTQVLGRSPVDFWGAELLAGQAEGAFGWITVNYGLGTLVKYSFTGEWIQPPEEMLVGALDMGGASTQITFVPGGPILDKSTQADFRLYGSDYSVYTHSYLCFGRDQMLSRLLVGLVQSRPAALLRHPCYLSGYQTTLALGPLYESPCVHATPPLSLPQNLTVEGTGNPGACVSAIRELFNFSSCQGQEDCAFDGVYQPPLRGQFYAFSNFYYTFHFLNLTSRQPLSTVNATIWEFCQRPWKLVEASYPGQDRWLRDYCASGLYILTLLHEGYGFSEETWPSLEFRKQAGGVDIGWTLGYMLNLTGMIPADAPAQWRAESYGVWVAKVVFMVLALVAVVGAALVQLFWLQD

[5] = target: T5, Ectonucleoside triphosphate diphosphohydrolase 2 (Homo sapiens) (UniProt Q9Y5L3); assay: Inhibition of human NTPDase 2 expressed in HEK293 cells at 1mM; type: cell-based
T5 sequence (whole entry): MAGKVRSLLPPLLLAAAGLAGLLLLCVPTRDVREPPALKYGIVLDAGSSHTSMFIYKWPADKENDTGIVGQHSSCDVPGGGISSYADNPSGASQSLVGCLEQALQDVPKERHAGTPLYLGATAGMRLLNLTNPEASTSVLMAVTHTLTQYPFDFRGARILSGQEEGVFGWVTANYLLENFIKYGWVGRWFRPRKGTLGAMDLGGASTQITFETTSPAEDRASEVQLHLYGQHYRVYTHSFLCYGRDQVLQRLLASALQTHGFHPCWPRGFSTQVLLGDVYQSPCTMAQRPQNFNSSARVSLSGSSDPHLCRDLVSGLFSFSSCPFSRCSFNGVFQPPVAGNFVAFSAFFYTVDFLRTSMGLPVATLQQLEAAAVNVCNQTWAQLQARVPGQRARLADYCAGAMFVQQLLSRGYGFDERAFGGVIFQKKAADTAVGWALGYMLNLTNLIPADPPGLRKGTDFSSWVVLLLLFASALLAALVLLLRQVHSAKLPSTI
Method in brief: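 Membranes from HEK 293 cells stably expressing human NTPDase2 (geneticin selection), prepared by differential and sucrose-gradient centrifugation. 1 mM test compound with 400 μM ATP in 10 mM HEPES pH 7.4 saline (1 mM MgCl2, 2 mM CaCl2), 37 °C for 10 min. Heat-stopped at 99 °C. Nucleotides separated by capillary electrophoresis, UV 210 nm, UMP internal standard. Triplicates, two experiments.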

[6] = target: T6, Ectonucleoside triphosphate diphosphohydrolase 8 (Homo sapiens, UniProt Q5MY95); assay: Inhibition of human NTPDase 8 expressed in COS7 cells; type: cell-based, COS-7; method in brief: as §1
T6 sequence (Q5MY95 whole entry): T4 sequence (whole entry)

[7] = Metabolic stability in rat liver microsomes after 24 hrs by LC-MS analysis; type: ADME, Microsome; details: read-out: Stability
[8] = target: T7, P2Y purinoceptor 4 (Homo sapiens, UniProt P51582); assay: Antagonist activity at human P2Y4 receptor expressed in human 1321N1 cells assessed as inhibition of UTP-induced receptor activation at 100 uM relative to UTP; type: functional, cell-based; set-up: scale not given: the % may be the effect or the level left; method in brief: as §3
[9] = target: P2Y purinoceptor 6 (Rattus norvegicus) (UniProt Q63371); assay: Antagonist activity at rat P2Y6 receptor expressed in human 1321N1 cells assessed as inhibition of UDP-induced intracellular calcium mobilization at 100 uM by NOVOstar plate reader; type: functional, cell-based; method in brief: as §3
[10] = target: T3, P2Y purinoceptor 2; assay: Antagonist activity at human P2Y2 receptor expressed in human 1321N1 cells assessed as inhibition of UTP and ATP-induced receptor activation at 100 uM relative to UTP; type: functional, cell-based; set-up: scale not given: the % may be the effect or the level left; method in brief: as §3
[11] = target: P2Y purinoceptor 6 (Rattus norvegicus) (UniProt Q63371); assay: Antagonist activity at rat P2Y6 receptor expressed in human 1321N1 cells assessed as inhibition of UDP-induced receptor activation at 100 uM relative to UDP; type: functional, cell-based; set-up: scale not given: the % may be the effect or the level left; method in brief: as §3
[12] = Stability in simulated artificial gastric juice after 24 hrs by LC-MS analysis; type: physicochemical; details: simulated gi fluid
[13] = target: T7, P2Y purinoceptor 4; assay: Antagonist activity at human P2Y4 receptor expressed in human 1321N1 cells assessed as inhibition of UTP-induced intracellular calcium mobilization at 100 uM by FLUOstar plate reader; type: functional, cell-based; method in brief: as §3
[14] = Chemical stability in 0.001 N aqueous sodium hydroxide at pH 11 by LC-MS analysis; type: physicochemical; details: buffer
Method in brief: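 Compound from a 2 mM aqueous stock (20 mM NH4OAc) is diluted 10 μL into 990 μL of 0.001 N NaOH (pH 11). It is incubated 2 or 24 h at 37 °C and analysed by C18 LC–ESI-MS, with detection limit about 0.1 μg/mL.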

T3 sequence (P41231 whole entry): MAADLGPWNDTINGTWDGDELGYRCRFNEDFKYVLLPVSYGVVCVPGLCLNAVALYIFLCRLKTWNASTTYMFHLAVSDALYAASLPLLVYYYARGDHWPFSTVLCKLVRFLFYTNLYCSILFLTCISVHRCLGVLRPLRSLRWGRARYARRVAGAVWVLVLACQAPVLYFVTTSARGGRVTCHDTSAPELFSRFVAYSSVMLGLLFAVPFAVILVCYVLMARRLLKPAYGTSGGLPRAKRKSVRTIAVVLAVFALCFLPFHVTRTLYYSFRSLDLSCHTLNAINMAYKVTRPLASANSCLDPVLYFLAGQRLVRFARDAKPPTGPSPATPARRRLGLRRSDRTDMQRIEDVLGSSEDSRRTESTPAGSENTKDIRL
T7 sequence (P51582 whole entry): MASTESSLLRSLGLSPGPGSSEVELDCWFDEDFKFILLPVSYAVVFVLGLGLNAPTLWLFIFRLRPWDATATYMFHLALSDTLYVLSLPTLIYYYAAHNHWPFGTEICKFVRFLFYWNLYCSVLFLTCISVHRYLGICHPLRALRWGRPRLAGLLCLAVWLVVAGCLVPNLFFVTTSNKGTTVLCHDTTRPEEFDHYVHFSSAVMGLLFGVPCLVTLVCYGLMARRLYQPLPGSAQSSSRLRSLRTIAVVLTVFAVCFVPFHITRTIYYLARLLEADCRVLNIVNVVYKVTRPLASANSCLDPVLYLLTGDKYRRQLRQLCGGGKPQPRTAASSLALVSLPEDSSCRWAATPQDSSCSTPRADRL
P2Y purinoceptor 6 (Rattus norvegicus), sequence (Q63371 whole entry): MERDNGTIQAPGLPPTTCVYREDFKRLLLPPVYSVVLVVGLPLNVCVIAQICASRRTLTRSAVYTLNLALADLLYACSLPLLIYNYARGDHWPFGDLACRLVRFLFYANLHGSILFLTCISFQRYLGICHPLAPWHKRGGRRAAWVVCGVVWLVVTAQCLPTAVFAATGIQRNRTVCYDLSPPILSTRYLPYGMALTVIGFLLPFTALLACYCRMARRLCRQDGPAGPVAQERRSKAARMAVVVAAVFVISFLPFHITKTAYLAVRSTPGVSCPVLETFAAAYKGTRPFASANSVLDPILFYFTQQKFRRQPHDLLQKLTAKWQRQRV

Row | Structure (SMILES) | inhibition [1] | inhibition [2] | inhibition [4] | inhibition [5] | inhibition [3] | Ki [6] | remaining at 24 h [7] | Activity [8] | inhibition [9] | Activity [10] | Activity [11] | Activity [12] | inhibition [13] | Activity [14] | Stability [12] | Stability [14]
1 | CCOP(=O)(Cc1ccc(NC(=O)CCCNC(=O)[C@H]2O[C@@H](n3cnc4c(N)ncnc43)[C@H](O)[C@@H]2O)cc1)OCC | 0% | – | – | – | 37% | 255 µM | – | – | – | – | – | – | – | – | – | –
2 | CCOP(=O)(Cc1ccc(NC(=O)CCNC(=O)[C@H]2O[C@@H](n3ccc(=O)[nH]c3=O)[C@H](O)[C@@H]2O)cc1)OCC | 40% | – | 0% | – | 10% | – | > 95% | -6% | 7% | 14% | -5% | Active | 14% | Active | – | –
3 | CCOP(=O)(Cc1ccc(NC(=O)CCCNC(=O)[C@H]2O[C@@H](n3ccc(=O)[nH]c3=O)[C@H](O)[C@@H]2O)cc1)OCC | 48% | – | – | – | 6% | – | – | – | -8% | – | – | – | 7% | – | Stable | Stable

More lines, main results first:

Row | inhibition [1] | inhibition [2] | inhibition [4] | inhibition [5] | Structure (SMILES) | inhibition [3] | Ki [6] | remaining at 24 h [7] | Activity [8] | inhibition [9] | Activity [10] | Activity [11] | Activity [12] | inhibition [13] | Activity [14] | Stability [12] | Stability [14]
4 | 0% | 0% | 0% | 0% | CCOP(=O)(CNC(=O)CCNC(=O)[C@H]1O[C@@H](n2cnc3c(N)ncnc32)[C@H](O)[C@@H]1O)OCC | 29% | – | – | – | – | – | – | – | – | – | – | –
5 | 22% | 0% | 0% | – | CCOP(=O)(CCNC(=O)CNC(=O)[C@H]1O[C@@H](n2ccc(=O)[nH]c2=O)[C@H](O)[C@@H]1O)OCC | -7% | – | – | – | 9% | – | – | – | 8% | – | – | –
6 | 25% | 0% | 0% | 0% | CCOP(=O)(CNC(=O)CNC(=O)[C@H]1O[C@@H](n2cnc3c(N)ncnc32)[C@H](O)[C@@H]1O)OCC | 61% | – | – | -2% | – | 33% | 6% | – | – | – | – | –
7 | 0% | 0% | 0% | 0% | CCOP(=O)(Cc1ccc(NC(=O)CNC(=O)[C@H]2O[C@@H](n3cnc4c(N)ncnc43)[C@H](O)[C@@H]2O)cc1)OCC | – | – | – | – | 6% | – | – | – | 7% | – | – | –
